Reference: ChEMBL document CHEMBL2203008, “Photoaffinity labeling of Ras converting enzyme using peptide substrates that incorporate benzoylphenylalanine (Bpa) residues: improved labeling and structural implications” (Bioorg Med Chem, 2011)
Active and inactive are the calls of the source. The rule behind the calls is not given here. Starred links: 1 amine or outer side, 2 acyl side, 3 side chain; linkers in the order of their positions; H or OH if unused. Non-standard residues stand in square brackets, D forms with d. Residues, ends and D or L forms follow the SMILES beside them. *: point of attachment. X5 = O=C1N[C@H]2[C@H](CS[C@H]2CCCCC(=O)OCCOCCOCCN([C@@H](Cc2ccc(C(=O)c3ccccc3)cc2)C(=O)[*:2])[*:1])N1; X1 = NCCCC[C@@H](C(=O)[*:2])N(CCOCCOCCOC(=O)CCCC[C@@H]1SC[C@@H]2NC(=O)N[C@@H]21)[*:1]; Lys(Dde) = CC(NCCCC[C@H](N)C(=O)O)=C1C(=O)CC(C)(C)CC1=O; X4 = O=C1N[C@H]2[C@H](CS[C@H]2CCCCC(=O)OCCOCCOCCOCN*)N1; X2 = C/C(=C\C*)CC/C=C(\C)COCc1cccc(C(=O)c2ccccc2)c1; Bpa = N[C@@H](Cc1ccc(C(=O)c2ccccc2)cc1)C(=O)O; Dnp = O=[N+]([O-])c1ccc(*)c([N+](=O)[O-])c1; X3 = C/C(=C\C*)COCc1cccc(C(=O)c2ccccc2)c1; Farnesyl = CC(C)=CCC/C(C)=C/CC/C(C)=C/C*; Suc = O=C(CCC(=O)[*:2])[*:1]; 2Abz = Nc1ccccc1C(=O)O

Columns and labels:
[1] = test system: Saccharomyces cerevisiae; assay: Activity of Rce1p in yeast membrane assessed as release of -K(Dnp)IM tripeptide measured per mg protein by fluorescence-based proteolytic assay; assay type: cell membranes
Outline: (§1)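 Enzyme was carbonate-washed membranes from S. cerevisiae overexpressing HA-tagged yeast Rce1p as the sole CAAX protease. Membranes were preincubated 10 min at 30 °C, then added to the Abz/Dnp fluorogenic farnesyl peptide: 10 concentrations, 0–45 or 0–50 μM final, 0.25 mg/mL membrane protein, Hepes/MgCl2 pH 7.5. Fluorescence (340/420 nm) was read every 30–60 s for 1 h at 30 °C. RFU were converted to product using a trypsin standard curve to give KM and Vmax. Runs were done in two or five replicates.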

[2] = test system: Saccharomyces cerevisiae; assay: Ratio of Vmax to Km for Rce1p in yeast membrane assessed as release of -K(Dnp)IM tripeptide measured per mg protein by fluorescence-based proteolytic assay; assay type: cell membranes; outline: as §1
[3] = test system: Saccharomyces cerevisiae; assay: Activity of Rce1p in yeast membrane assessed as formation of Biotin-PEG3-KSK-Bpa-KC(Fr) at 20 uM after 4 hrs by RP-HPLC analysis; assay type: cell membranes
Outline: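 Probe diluted to 20 or 40 μM in 100 mM Hepes, 5 mM MgCl2, pH 7.5. Carbonate-washed yeast membranes containing Rce1p were added to 0.25 mg/mL total protein and incubated at 35 °C for about 4 h. Material was cleaned up on C18 reversed-phase cartridges and analysed by C18 RP-HPLC with diode-array detection at 220 and 349 nm. Product identity was checked by ESI-MS/MS.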

[4] = test system: Saccharomyces cerevisiae; assay: Competitive binding affinity to Rce1p active site in yeast membrane at 15 uM measured 30 mins post irradiation by Western blot analysis in presence of 50 uM Abz-KSKTKC(Fr)K(Dnp)IM; assay type: cell membranes
Outline: (§2)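 RCE1-HA membranes (0.25 μg/μL) were irradiated at 2537 Å with 15 μM probe for 30 min at 4 °C. The non-photoreactive farnesylated substrate was present at 50 or 100 μM, in Hepes/MgCl2 pH 7.5. Samples were taken through streptavidin pull-down, SDS-PAGE, anti-HA Western blot with ECL, and densitometry across four replicate experiments.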

[5] = test system: Saccharomyces cerevisiae; assay: Binding affinity to Rce1p in yeast membrane at 15 uM measured 20 mins post irradiation by pull-down-Western blot analysis; assay type: cell membranes
Outline: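 Biotinylated probes at 15 μM were mixed with membranes (0.25 μg/μL) from the RCE1-HA rce1Δ ste24Δ yeast strain in 100 mM Hepes, 5 mM MgCl2, pH 7.5. Samples were irradiated at 2537 Å for 20 min at 4 °C. Protein was precipitated and pulled down on streptavidin for 4 h at 4 °C, then separated by 12% SDS-PAGE. Detection was by anti-HA Western blot with ECL, followed by densitometry.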

[6] = test system: Saccharomyces cerevisiae; assay: Competitive binding affinity to Rce1p active site in yeast membrane at 15 uM measured 30 mins post irradiation by Western blot analysis in presence of 100 uM Abz-KSKTKC(Fr)K(Dnp)IM; assay type: cell membranes; outline: as §2
[7] = test system: Saccharomyces cerevisiae; assay: Binding affinity to rce1/ste24-deficient yeast cell membrane at 15 uM after 30 mins by Western blot analysis
Outline: (§3)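 Probe at 15 μM was irradiated at 2537 Å for 30 min at 4 °C in Hepes/MgCl2 pH 7.5, or left unirradiated. Membranes (0.25 μg/μL) came from RCE1-HA or Rce1p-lacking (rce1Δ ste24Δ) yeast strains. This was followed by streptavidin pull-down, SDS-PAGE and anti-HA Western blot with ECL detection.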

[8] = test system: Saccharomyces cerevisiae; assay: Binding affinity to Rce1p in yeast membrane at 15 uM after 30 mins by Western blot analysis; assay type: cell membranes; outline: as §3
[9] = test system: Saccharomyces cerevisiae; assay: Binding affinity to Rce1p in yeast membrane at 15 uM measured 30 mins post irradiation by time-course experiment; assay type: cell membranes
Outline: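 Time course: RCE1-HA membranes (0.25 μg/μL) were irradiated at 2537 Å and 4 °C with 15 μM probe for 10–60 min, in 100 mM Hepes, 5 mM MgCl2, pH 7.5. Labelled protein was taken through streptavidin pull-down, SDS-PAGE and anti-HA Western blotting.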

[10] = test system: Saccharomyces cerevisiae; assay: Binding affinity to rce1/ste24-deficient yeast cell membrane at 15 uM measured 30 mins post irradiation by Western blot analysis; outline: as §3
[11] = test system: Saccharomyces cerevisiae; assay: Binding affinity to Rce1p in yeast membrane at 15 uM measured 30 mins post irradiation by Western blot analysis; assay type: cell membranes; outline: as §3

CC[C@H](C)[C@H](NC(=O)[C@H](CCCCNc1ccc([N+](=O)[O-])cc1[N+](=O)[O-])NC(=O)[C@H](CSC/C=C(\C)CC/C=C(\C)CCC=C(C)C)NC(=O)[C@H](CCCCN)NC(=O)[C@@H](NC(=O)[C@H](CCCCN)NC(=O)[C@H](CO)NC(=O)[C@H](CCCCN)NC(=O)c1ccccc1N)[C@@H](C)O)C(=O)N[C@@H](CCSC)C(=O)O (H-[2Abz]KSKTKC(Farnesyl)K(Dnp)IM-OH)
Km [1]: 6.4 µM
Vmax [1]: 5.6 nmol/min/mg
Vmax/Km [2]: 8.6 ×10⁻⁴ L/min

CC[C@H](C)[C@H](NC(=O)[C@H](CCCCNc1ccc([N+](=O)[O-])cc1[N+](=O)[O-])NC(=O)[C@H](CSC/C=C(\C)COCc1cccc(C(=O)c2ccccc2)c1)NC(=O)[C@H](CCCCN)NC(=O)[C@@H](NC(=O)[C@H](CCCCN)NC(=O)[C@H](CO)NC(=O)[C@H](CCCCN)NC(=O)c1ccccc1N)[C@@H](C)O)C(=O)N[C@@H](CCSC)C(=O)O (H-[2Abz]KSKTKC(X3)K(Dnp)IM-OH)
Km [1]: 1.9 µM
Vmax [1]: 0.093 nmol/min/mg
Vmax/Km [2]: 4.8 ×10⁻⁵ L/min

CC[C@H](C)[C@H](NC(=O)[C@@H](NC(=O)[C@H](CSC/C=C(\C)CC/C=C(\C)CCC=C(C)C)NC(=O)[C@H](CCCCN)NC(=O)[C@H](Cc1ccc(C(=O)c2ccccc2)cc1)NC(=O)[C@H](CCCCN)NC(=O)[C@H](CO)NC(=O)[C@H](CCCCN)NCCOCCOCCOC(=O)CCCC[C@@H]1SC[C@@H]2NC(=O)N[C@@H]21)C(C)C)C(=O)N[C@@H](CCSC)C(=O)O (H-[X1]SK[Bpa]KC(Farnesyl)VIM-OH)
Activity [3]: Active
Activity [4]: 84%
Activity [5]: Active
Activity [6]: 7%
Activity [7]: inactive
Activity [8]: inactive
Activity [9]: Active
Activity [10]: inactive
Activity [11]: Active

CC[C@H](C)[C@H](NC(=O)[C@@H](NC(=O)[C@H](CSC/C=C(\C)CC/C=C(\C)CCC=C(C)C)NC(=O)[C@H](CCCCN)NC(=O)[C@@H](NC(=O)[C@H](Cc1ccc(C(=O)c2ccccc2)cc1)NC(=O)[C@H](CO)NC(=O)[C@H](CCCCN)NCCOCCOCCOC(=O)CCCC[C@@H]1SC[C@@H]2NC(=O)N[C@@H]21)[C@@H](C)O)C(C)C)C(=O)N[C@@H](CCSC)C(=O)O (H-[X1]S[Bpa]TKC(Farnesyl)VIM-OH)
Activity [5]: Active

CC[C@H](C)[C@H](NC(=O)[C@@H](NC(=O)[C@H](CSC/C=C(\C)CC/C=C(\C)CCC=C(C)C)NC(=O)[C@H](CCCCN)NC(=O)[C@@H](NC(=O)[C@H](CCCCN)NC(=O)[C@H](Cc1ccc(C(=O)c2ccccc2)cc1)NC(=O)[C@H](CCCCN)NCCOCCOCCOC(=O)CCCC[C@@H]1SC[C@@H]2NC(=O)N[C@@H]21)[C@@H](C)O)C(C)C)C(=O)N[C@@H](CCSC)C(=O)O (H-[X1][Bpa]KTKC(Farnesyl)VIM-OH)
Activity [5]: Active

CC[C@H](C)[C@H](NC(=O)[C@@H](NC(=O)[C@H](CSC/C=C(\C)CC/C=C(\C)CCC=C(C)C)NC(=O)[C@H](CCCCN)NC(=O)[C@@H](NC(=O)[C@H](CCCCN)NC(=O)[C@H](CO)NC(=O)[C@H](Cc1ccc(C(=O)c2ccccc2)cc1)NCCOCCOCCOC(=O)CCCC[C@@H]1SC[C@@H]2NC(=O)N[C@@H]21)[C@@H](C)O)C(C)C)C(=O)N[C@@H](CCSC)C(=O)O (H-[X5]SKTKC(Farnesyl)VIM-OH)
Activity [5]: Active

CC[C@H](C)[C@H](NC(=O)[C@H](CCCCNc1ccc([N+](=O)[O-])cc1[N+](=O)[O-])NC(=O)[C@H](CSC/C=C(\C)CC/C=C(\C)COCc1cccc(C(=O)c2ccccc2)c1)NC(=O)[C@H](CCCCN)NC(=O)[C@@H](NC(=O)[C@H](CCCCN)NC(=O)[C@H](CO)NC(=O)[C@H](CCCCN)NC(=O)[C@H](CCCCNC(C)=C1C(=O)CC(C)(C)CC1=O)NC(=O)CCC(=O)NCOCCOCCOCCOC(=O)CCCC[C@@H]1SC[C@@H]2NC(=O)N[C@@H]21)[C@@H](C)O)C(=O)N[C@@H](CCSC)C(=O)O ({X4-Suc}-[Lys(Dde)]KSKTKC(X2)K(Dnp)IM-OH)
Activity [5]: Active

CC[C@H](C)[C@H](NC(=O)[C@H](CCCCNc1ccc([N+](=O)[O-])cc1[N+](=O)[O-])NC(=O)[C@H](CSC/C=C(\C)COCc1cccc(C(=O)c2ccccc2)c1)NC(=O)[C@H](CCCCN)NC(=O)[C@@H](NC(=O)[C@H](CCCCN)NC(=O)[C@H](CO)NC(=O)[C@H](CCCCN)NC(=O)[C@H](CCCCNC(C)=C1C(=O)CC(C)(C)CC1=O)NC(=O)CCC(=O)NCOCCOCCOCCOC(=O)CCCC[C@@H]1SC[C@@H]2NC(=O)N[C@@H]21)[C@@H](C)O)C(=O)N[C@@H](CCSC)C(=O)O ({X4-Suc}-[Lys(Dde)]KSKTKC(X3)K(Dnp)IM-OH)
Activity [5]: Active
